APJ antagonist: antagonists of human APJ apelin receptor. P35414. CHO-K1 APJ beta-arrestin complementation, luminescence. inhibition, % at 20 µM. actives 0.32% (n = 330,000);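 active = inhibition above about 40% at 20 µM, limit read from the data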;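 note: cells challenged with 10 nM apelin-13 agonist together with compound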
HTR2A ag: agonists of mouse serotonin 5-HT2A receptor (HTR2A); activation, % at 7.6 µM; actives 0.66% (n = 360,000); AID 624169; CHO-K1 mHTR2A beta-arrestin complementation, luminescence; percent of 30 µM serotonin response;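 active = activation above a run cutoff, the mean activation of all tested compounds plus 3 SD, cut at about 14% in these data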
EBI2 antag: blocks human EBI2 receptor beta-arrestin signaling | P32249 | EBI2 beta-arrestin recruitment, luminescence, 7a,25-OHC stimulated | inhibition, % at 5 µM | actives 0.81% (n = 360,000); in the data active = inhibition above about 38%;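 note: enzyme fragment complementation signal reports receptor beta-arrestin coupling in cells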
CXCR6 inh: CXCR6 (human) receptor inhibition. inhibition, % at 20 µM. CHO-K1 PathHunter CXCR6 beta-arrestin, luminescence. actives 0.36% (n = 360,000); in the data active = inhibition above about 34%, passing the limit was not always enough;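 note: antagonist mode with CXCL16 agonist at 10 nM final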
Target sequence (O00574 whole entry, looked up): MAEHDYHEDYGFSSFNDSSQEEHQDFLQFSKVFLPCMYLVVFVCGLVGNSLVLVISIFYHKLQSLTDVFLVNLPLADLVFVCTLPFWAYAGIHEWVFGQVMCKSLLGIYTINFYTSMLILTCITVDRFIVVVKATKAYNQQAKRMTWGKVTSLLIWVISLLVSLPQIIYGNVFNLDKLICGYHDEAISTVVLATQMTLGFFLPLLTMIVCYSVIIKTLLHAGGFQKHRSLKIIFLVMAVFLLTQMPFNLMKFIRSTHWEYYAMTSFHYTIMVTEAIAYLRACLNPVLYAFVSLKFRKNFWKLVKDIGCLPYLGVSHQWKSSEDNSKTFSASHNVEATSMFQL
APJ agonist: APJ receptor agonism | P35414 | CHO-K1 APJ PathHunter beta-arrestin, luminescence; 0% DMSO wells, 100% apelin | activation, % at 20 µM | actives 0.11% (n = 330,000);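 active = activation more than six SD over the plate average, tested at 20 µM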
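Assay system – PathHunter CHO-K1 APJ (AGTRL-1) beta-arrestin reporter cells · Compound – one dose, 20 µM compound, 1% DMSO · Timing – compound 90 min 25 °C, reagent 1 h · Measured by – luminescence from split beta-galactosidase complementation, Galacton Star/Emerald II substrate · Measure – beta-arrestin recruitment to APJ as agonist activity, luminescent signal · Benchmarks – DMSO vs Apelin-13 10 nM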
CCR6 antag: CCR6 (human) receptor antagonism. P51684. CHO-K1 CCR6 PathHunter beta-arrestin, luminescence, CCL20-stimulated. inhibition, % at 20 µM. actives 0.49% (n = 340,000). AID 493098;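 active = compounds whose inhibition of the agonist-driven luminescence signal at 20 µM reaches about 50%, limit read from the data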;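 note: cells stimulated with CCL20 at 14 nM final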
EBI2 antag conf: EBI2 (human) antagonism, single concentration confirmation; shares compounds with EBI2 antag; EBI2 beta-arrestin luminescence, 7a,25-OHC antagonism; inhibition, % at 5 µM; actives 29% (n = 2,400);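 active = inhibition of at least 50%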
EBI2 ag: activates EBI2, counter-screen for EBI2 antagonists. activation, % at 5 µM. shares compounds with EBI2 antag. AID 652000. EBI2-expressing cells, agonist mode, luminescence, 60 min; 0% vehicle, 100% 7α,25-dihydroxycholesterol control. 2,400 tested, under 10 active;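 active = activation of at least 50%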
bGal counter: beta-galactosidase inhibition counter-screen | inhibition, % at 5 µM | actives 1% (n = 2,400) | shares compounds with EBI2 antag | AID 652176 | purified beta-galactosidase, luminescent Galacton Star, 15 min;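 active = replicate-average signal at least 3 plate SD below neutral wells, shown as high inhibition, flagging enzyme-inhibiting false positives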;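 note: higher means stronger loss of beta-gal luminescence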
Numbers stand for hits; – = inactive; · = no result given. Hits are enriched below; roughly 2.2% of the tested compounds scored in any of these assays.

SMILES	APJ antagonist	HTR2A ag	EBI2 antag	CXCR6 inh	APJ agonist	CCR6 antag	EBI2 antag conf	EBI2 ag	bGal counter
OC[C@@H]1CN(Cc2ccc(Cl)cc2)C[C@H](n2cnc3c(NC4CC4)ncnc32)O1	·	–	83	–	·	·	82	–	–
CCCCNc1c(-c2ccc(-c3ccc(C(C)=O)cc3)c(OC)c2)nc2cc(C)ccn12	–	–	67	–	–	–	52	–	–
CCc1nc(SCC(=O)c2ccc3c(c2)OCCO3)c2ccccc2n1	–	–	–	–	–	–	·	·	·
O=C1NC[C@H](CCCCN2CCN(CC3CCCCC3)C(=O)C2=O)N(CCc2ccccc2)C1=O	·	–	–	–	·	·	·	·	·
CCCCN(C)c1c(C)nc2ccc(C(=O)Nc3ccc(OC)c(OC)c3)cn12	·	–	–	–	·	·	·	·	·
Cn1c(C(=O)N2CCN(c3ccccc3)CC2)cc2cc(Cl)ccc21	–	–	44	–	–	–	–	–	–
C(=C/c1nccc2c1[nH]c1ccccc12)/c1ccc2c(c1)OCO2	·	–	56	–	·	–	–	–	–
O=C(NCC1CCCO1)c1[nH]c(C(F)(F)F)nc1-c1ccccc1 (stereo not given)	·	–	–	–	·	·	·	·	·
O=C(NCc1ccc(F)cc1)C1CCN(S(=O)(=O)c2ccc(Br)s2)CC1	–	–	52	–	–	–	–	–	–
CN(C)c1ccc(C(=O)C=Cc2ccc([N+](=O)[O-])cc2)cc1	·	–	53	–	·	·	–	–	–
CN(C)c1ccc(NC(=O)CN2CCN(S(=O)(=O)c3cc(Cl)ccc3Cl)CC2)cc1	–	–	64	–	–	–	–	–	–
Cc1cc(C2(c3ccc(O)c(C)c3)C(=O)Nc3ccccc32)ccc1O	–	–	67	–	–	–	–	–	–
CCCc1c(-c2ccc(Cl)cc2)ncn1CCc1ccccc1OC	·	–	–	–	·	·	·	·	·
CCc1nc2c(OCC3CCCCC3)cccn2c1N(C=O)Cc1ccc(OC)cc1	·	–	–	–	·	·	·	·	·
CCOc1cc(C=NNC(=O)N(c2ccccc2)c2ccccc2)ccc1O	·	–	–	–	·	·	·	·	·
CN(C)CCCN(C(=O)CCSc1ccccc1)c1nc2cc3c(cc2s1)OCO3	–	–	–	–	–	–	·	·	·
Cc1ccc(Nc2ccc([N+](=O)[O-])ccc2=O)cc1	–	–	–	–	–	–	·	·	·
O=C(CSc1nnc(COc2ccc(F)cc2)o1)N1c2ccccc2CCc2ccccc21	–	–	51	–	–	–	–	–	–
COc1cc([N+](=O)[O-])cc(/C=N/NC(=O)C(C)Nc2cccc(C)c2)c1O (stereo not given)	–	–	–	–	–	–	·	·	·
O=c1[nH]c(C2CCN(S(=O)(=O)Cc3ccccc3)CC2)nc2c1nnn2Cc1ccccc1	–	–	–	–	–	–	·	·	·
CC(C)C(=O)N1CCC2(CC1)Oc1ccc(F)cc1C(=O)C21CC(c2cccnc2)=NO1 (stereo not given)	–	·	·	·	–	·	·	·	·
COc1ccc(-c2nc3ccc(Cl)cn3c2CC(C)(C)C)cc1OC	·	–	–	–	·	·	·	·	·
OC[C@@H]1CN(Cc2cccc(C(F)(F)F)c2)C[C@H](n2cnc3c(NC4CC4)ncnc32)O1	·	–	65	–	·	·	62	–	–
Cc1ccc(CCNC(=O)C23CN(Cc4ccccc4)CC2C(c2ccc([N+](=O)[O-])cc2)=NO3)cc1 (stereo not given)	–	–	65	–	–	–	–	–	–
Cc1cc2nc(-c3ccc(SCc4ccccc4C#N)nc3)[nH]c2cc1C	–	–	50	–	–	–	–	–	–
SMILES	APJ antagonist	HTR2A ag	EBI2 antag	CXCR6 inh	APJ agonist	CCR6 antag	EBI2 antag conf	EBI2 ag	bGal counter
O=C(CSc1ccc(Cl)cc1)N1CCN(c2c(Cl)cccc2[N+](=O)[O-])CC1	–	–	94	–	–	–	86	–	–
Cc1cccc(OCCN2C(=O)C(=O)c3cccc(C)c32)c1	–	–	–	–	–	–	·	·	·
CCCCNC(=O)C1C(c2ccc(C(F)(F)F)cc2)=Nc2ccccc2N1C(=O)c1cccc2ccccc12 (stereo not given)	·	–	–	·	·	·	·	·	·
CC1=C/C(=N\NC(=S)Nc2cccnc2)CC(C)(C)C1	·	–	39	–	·	–	78	–	–
CC(C)Nc1ncnc2c1ncn2[C@H]1CN(Cc2ccc(-c3ccccc3)cc2)C[C@@H](CO)O1	·	–	44	–	·	·	–	–	–
O=C(/C=C/[C@H]1O[C@@H](n2ccc(=O)[nH]c2=O)[C@H](O)[C@@H]1O)N[C@@H](Cc1ccccc1)C(=O)O	·	–	–	–	·	·	·	·	·
CC(C)(C)c1ccc(C(=O)NCc2ccc(Cl)cc2)cc1	–	–	53	–	–	–	–	–	–
OC(c1cccc(Cl)c1)c1ncc(-c2ccccc2Cl)[nH]1 (stereo not given)	·	–	–	–	·	·	·	·	·
O=C(NCc1ccc(Cl)cc1)C1CCC(CNc2c(N3CCCCC3)c(=O)c2=O)CC1 (stereo not given)	–	–	50	–	–	–	–	–	–
FC(F)(F)c1cc(Cl)c2nc(-c3ccccc3)c(Cc3cccc(Cl)c3)n2c1	·	–	–	–	·	·	·	·	·
O=C(c1cc2cc(Cl)ccc2o1)N1CCCC1	–	–	–	–	–	–	·	·	·
O=C(/C=C/c1ccccc1)N1CCN(c2cccc(Cl)n2)CC1	–	–	90.8	–	–	–	82.5	–	–
O=c1[nH]c(/C=C/c2cccc3ccccc23)nc2ccccc12	–	–	–	–	–	–	·	·	·
CCOc1ccc(CCNC(=O)c2nnn(CC(=O)Nc3ccc(OC)c(OC)c3)c2N)cc1OCC	–	–	–	–	–	–	·	·	·
CN(CC(=O)Nc1ccc(Cl)cc1)C(=O)c1cccc(S(=O)(=O)N2CCN(Cc3ccccc3)CC2)c1	–	–	62	–	–	–	–	–	–
CCn1c(C)cc(C(=O)CSc2nnc(C3CC3)n2C2CC2)c1C	·	–	–	–	·	·	·	·	·
Cc1ccc(S(=O)(=O)N2CCN(C(=O)c3cc(=O)c4ccccc4o3)CC2)cc1	–	–	46	–	–	–	–	–	–
Cc1cccnc1C(NC(=O)C1CCN(CCOc2ccc(F)cc2)CC1)c1ccc(Cl)cc1 (stereo not given)	·	–	–	–	·	·	·	·	·

High-throughput results as filed in PubChem BioAssay.
